PRMT1 FP inh: PRMT1 (human) inhibition, primary screen. 370,000 compounds, 1.3% hits. AID 652257. Q99873. inhibition, % at 2.79 µM. recombinant PRMT1, activity-based probe fluorescence polarization;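 active = inhibition above about 21% made by adding two undisclosed values, limit read from the data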
rCAG binder: binds r(CAG) RNA repeats | r(CAG) RNA repeat, TO-PRO-1 dye displacement fluorescence | inhibition, % at 3 µM | 370,000 compounds, 1.3% hits | AID 651821;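 active = inhibition above the plate cutoff, the mean of all test compounds on that plate plus 3 SD, cut at about 35% in these data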;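 note: higher means more dye released from RNA so lower well fluorescence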
SIAE primary: inhibitors of human sialic acid acetylesterase SIAE; Q9HAT2; SIAE FP-Rh probe binding, fluorescence polarization; inhibition, % at 9.66 µM; 370,000 compounds, 0.69% hits; AID 1053197;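 active = inhibition above a cutoff: mean of compounds within the control limits plus 3 SD of those, cut at about 17% in these data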
TCR CD3 inh: human TCR-CD3 binding inhibition; TAMRA-labeled TCR probe fluorescence, biochemical; inhibition, % at 9.4 µM; 360,000 compounds, 0.37% hits; in the data active = inhibition above about 19%;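 note: recombinant mutant TCR 2C K166C tagged with TAMRA read by polarization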
mABHD4 FP: ABHD4 (mouse) inhibition, primary FP screen; inhibition, % at 8.92 µM; purified mABHD4, FP-Rh probe fluorescence polarization; Q8VD66; 370,000 compounds, 0.54% hits;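 active = inhibition exceeding the mean over every tested compound plus 3 SD, cut at about 30% in these data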
Target sequence (Q8VD66 whole entry, looked up): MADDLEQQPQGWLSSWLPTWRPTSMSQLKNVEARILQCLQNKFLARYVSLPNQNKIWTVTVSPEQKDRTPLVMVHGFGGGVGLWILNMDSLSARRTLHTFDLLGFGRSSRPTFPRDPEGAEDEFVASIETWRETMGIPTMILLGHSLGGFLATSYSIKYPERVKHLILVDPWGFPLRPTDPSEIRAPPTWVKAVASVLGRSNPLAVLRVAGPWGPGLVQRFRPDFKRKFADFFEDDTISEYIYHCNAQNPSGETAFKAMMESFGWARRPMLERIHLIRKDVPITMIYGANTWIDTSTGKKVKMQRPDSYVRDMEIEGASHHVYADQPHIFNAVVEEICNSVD
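Doses – 8.92 µM, single dose · Material – wild-type mouse ABHD4 protein · Replication – single well per compound (singlicate) · Measure – percent inhibition of probe binding, normalized to plate controls · Schedule – 45 min compound pre-incubation plus 60 min probe step, 25 °C · Detection – fluorescence polarization with parallel and perpendicular emission, 525/598 nm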
SIAE inh conf: human SIAE inhibition, confirmation; shares compounds with SIAE primary; AID 1117263; SIAE FP-Rh activity-based probe, fluorescence polarization; 2,300 compounds, 13% hits; inhibition, % at 9.66 µM;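 active = mean inhibition of the replicates above the hit cutoff set in the primary screen, cut at about 17% in these data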;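 note: inhibitors lower polarization as more probe stays unbound to SIAE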
Of the large screens only hits and unclear results are named; the others gave an inactive call (follow-up assays come after a bar, where shown). Only some compounds are listed: those with a hit (about 3.3% of all), similar ones and a draw of the others.

COc1ccc(C(=O)Nc2ccc(Nc3ccccc3)cc2)cc1[N+](=O)[O-]	SIAE primary 19 | SIAE inh conf inactive
Cc1c(CCNC=O)cc(C)c2c3c(oc12)CCCC3	SIAE primary 89 | SIAE inh conf inactive
CCCS(=O)(=O)NC(=O)C1(C)CCN(C(=O)CSc2ccccc2)C1 (stereo unspecified)	SIAE primary 20 | SIAE inh conf inactive
Cc1cccc(-c2cccc3c4c([nH]c23)[C@@H]2C[C@H](N(C)C(=O)Nc3ccccc3)[C@H]([C@H](C)O)C(=O)N2CC4)c1	none (no result: TCR CD3 inh)
Cc1c[nH]c2cccc(-c3cccc4ccccc34)c12	none (no result: TCR CD3 inh)
COc1ccc(OC)c(NC(=O)CSc2nnc(N)s2)c1	none
O=C(NCCc1c[nH]c2ccccc12)OCc1cn(Cc2cccc(F)c2F)nn1	none (no result: TCR CD3 inh)
O=C(c1ccccc1)N1CC[C@H]2[C@H](CCCN2Cc2cc(F)cc(F)c2)C1	none (no result: TCR CD3 inh)
CCOC(=O)/C(=N/Nc1ccc(OC)cc1)Sc1nnc(CCc2ccccc2)n1-c1ccccc1	SIAE primary 17.3 | SIAE inh conf inactive
COC(=O)[C@]12C[C@H](CC(=O)N3CCCC3)C(=O)N(Cc3ccc(Cl)cc3Cl)C1=C[C@H](C(C)(C)C)O[C@@H]2C	none (no result: TCR CD3 inh)
COc1cc(S(=O)(=O)NCCCN2CCOCC2)ccc1-n1cnnn1	SIAE primary 17.3 | SIAE inh conf inactive
CC(=O)OC12CCCN(C1)/C(=C/c1cccnc1)C2 (stereo unspecified)	none (no result: TCR CD3 inh)
COc1cccc(CNC(=O)COc2ccc(C(=O)c3ccccc3)cc2)c1	none
Nc1[nH]c(C(=O)c2ccccc2)c(-c2ccccc2[N+](=O)[O-])c1C(=O)NCCc1c[nH]c2ccccc12	SIAE primary 18 | SIAE inh conf inactive
COc1cc(/C=N/NC(=O)c2ccc(N)cc2)ccc1OC(=O)c1cccc(C)c1	SIAE primary 22 | SIAE inh conf inactive
COc1ccc(Br)cc1CNC(=O)Nc1cccs1	SIAE primary 19 | SIAE inh conf inactive
Cc1ccc(C(=O)OCC(=O)NC2CCCCCC2)c(C)c1	SIAE primary 121.8 | SIAE inh conf inactive
Cc1ccc(Cl)cc1NC(=O)Cn1c(C)csc1=O	SIAE primary 22.7 | SIAE inh conf inactive
CN(C)C1=C(Cl)C(=O)N(c2ccc(Cl)c(Cl)c2)C1=O	SIAE primary 19 | SIAE inh conf inactive
O=C(Nc1ccc(Nc2ccccc2)cc1)c1cc([N+](=O)[O-])ccc1Cl	SIAE primary 24 | SIAE inh conf inactive
O=C(Nc1ccccc1Oc1ccccc1)c1cc([N+](=O)[O-])ccc1Cl	none
O=C(Cn1c(=O)c2cccn2c2cccnc21)NCCCN1CCN(c2ccc(Cl)cc2)CC1	none (no result: rCAG binder, TCR CD3 inh)
O=C(Nc1c(F)cccc1F)c1ccc2c(c1)CCN2S(=O)(=O)c1ccccc1	none
CC1CCC2(CCC(=O)N2CCCOC(=O)c2ccccc2)CC1 (stereo unspecified)	none (no result: TCR CD3 inh)
Nc1[nH]c(C(=O)c2ccccc2)c(-c2ccccc2Br)c1C(=O)NCCc1c[nH]c2ccccc12	SIAE primary 19 | SIAE inh conf inactive
O=C(NC1CCCCN(Cc2cccc(C(F)(F)F)c2)C1=O)c1ccc(F)c(F)c1 (stereo unspecified)	none (no result: TCR CD3 inh)
COc1ccc(/C=N/N2CCN(c3ccccc3)CC2)cc1Br	none
CCCC(=O)N1CCCC1(C)C(=O)NCCc1ccccn1 (stereo unspecified)	none
CCCC/C=C1/[C@@H](C(C)C)N(Cc2ccc3c(c2)OCO3)C2=N[C@H](c3ccccc3)CC(=O)N21	none (no result: rCAG binder, TCR CD3 inh)
Nc1ccccc1N1C(=O)c2cccc3cccc(c23)C1=O	none
O=[N+]([O-])c1ccccc1C=NNC(=S)NN=Cc1ccccc1[N+](=O)[O-]	none
O=C(CCC(=O)OCC(F)(F)C(F)F)Nc1ccc(Cl)cc1	SIAE primary 18 | SIAE inh conf inactive
COc1ccc(S(=O)(=O)N2CCN(C(=O)CN3C(=O)NC(C)(c4ccc5ccccc5c4)C3=O)CC2)cc1 (stereo unspecified)	SIAE primary 17 | SIAE inh conf inactive
CC1Cc2nc(SCC(=O)NCc3ccccc3)n(Cc3ccccc3)c(=O)c2S1 (stereo unspecified)	SIAE primary 17 | SIAE inh conf inactive
Brc1ccc(-c2nc3ccccc3s2)s1	none
CN(c1ncc(C(F)(F)F)cc1Cl)N1C(=O)c2cccc(N)c2C1=O	none
Cc1ccnc(SCC(=O)c2cccc([N+](=O)[O-])c2)n1	none
O=C(Nc1ccc2c(c1)CCC2)Nc1ccccc1F	none

Compound activity as filed in PubChem BioAssay.
